{"source": "ChEMBL document CHEMBL1145462", "about": "“In vivo pharmacodynamic activity of the glycopeptide dalbavancin” (Antimicrob Agents Chemother, 2007)", "key": {"Staphylococcus aureus [1]": {"system": "Staphylococcus aureus", "experiment": "AUC/MIC ratio of Staphylococcus aureus Smith infected neutropenic mouse thigh infection model at 95 mg/kg, ip administered every 72 hrs by 1-log killing experiment", "type": "functional", "details": "route intraperitoneal"}, "[2]": {"experiment": "Cmax in bacterial pathogen-infected neutropenic Swiss ICR mouse thigh infection model at 5 mg/kg, ip", "type": "ADME, organism-based", "set-up": "dose 5 mg/kg, route intraperitoneal", "details": "in vivo", "how_it_was_run": "(§1)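 Thigh-infected neutropenic mice received single intraperitoneal doses (2.5, 5, 10, 20, 40, 80 mg/kg; 0.2 ml/dose). Blood was drawn by retroorbital aspiration from groups of three mice at 0.5, 1, 2, 4, 6, 24, 48, 72 and 96 h. Plasma levels were measured by microbiologic assay with Bacillus subtilis (detection limit 0.10 mg/liter). Noncompartmental analysis was used: half-life by linear least-squares regression, AUC by trapezoidal rule.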"}, "Staphylococcus aureus [3]": {"system": "Staphylococcus aureus", "experiment": "AUC/MBC ratio of Staphylococcus aureus Smith infected neutropenic mouse thigh infection model at 50.7 mg/kg, ip administered every 24 hrs by 1-log killing experiment", "type": "functional", "details": "route intraperitoneal"}, "Streptococcus pneumoniae [4]": {"system": "Streptococcus pneumoniae", "experiment": "AUC/MIC ratio of Streptococcus pneumoniae 1293 infected neutropenic mouse thigh infection model at 0.65 mg/kg, ip administered every 24 hrs by 2-log killing experiment", "type": "functional", "details": "route intraperitoneal"}, "Staphylococcus aureus [5]": {"system": "Staphylococcus aureus", "experiment": "AUC/MIC ratio of Staphylococcus aureus 31005 infected neutropenic mouse thigh infection model at 67.7 mg/kg, ip administered every 72 hrs by static effect experiment", "type": "functional", "details": "route intraperitoneal"}, "Staphylococcus aureus [6]": {"system": "Staphylococcus aureus", "experiment": "Bactericidal activity against […] Staphylococcus aureus ATCC 29213 infected neutropenic Swiss ICR mouse thigh infection model assessed as drug level causing 1-log reduction of bacterial count at 15 mg/kg, ip dosed every 36 hrs", "type": "functional", "details": "route intraperitoneal"}, "Streptococcus pneumoniae [7]": {"system": "Streptococcus pneumoniae", "experiment": "AUC/MIC ratio of Streptococcus pneumoniae 1293 infected neutropenic mouse thigh infection model at 0.44 mg/kg, ip administered every 24 hrs by static effect experiment", "type": "functional", "details": "route intraperitoneal"}, "Staphylococcus aureus [8]": {"system": "Staphylococcus aureus", "experiment": "Antibacterial activity against Staphylococcus aureus ATCC 25923 in presence of 95% mouse serum", "type": "functional", "how_it_was_run": "(§2)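 MIC determined in broth, heat-treated (100°C, 30 min) 95% mouse serum, and 95% mouse serum ultrafiltrate, using arithmetic dilutions of 0.02 mg/liter per tube. Protein binding estimated as (MIC in 95% serum − MIC in ultrafiltrate)/MIC in 95% serum.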"}, "Streptococcus pneumoniae [9]": {"system": "Streptococcus pneumoniae", "experiment": "AUC/MIC ratio of Streptococcus pneumoniae 1329 infected neutropenic mouse thigh infection model at 1.18 mg/kg, ip administered every 24 hrs by 1-log killing experiment", "type": "functional", "details": "route intraperitoneal"}, "Staphylococcus aureus [10]": {"system": "Staphylococcus aureus", "experiment": "AUC/MIC ratio of Staphylococcus aureus 33591 infected neutropenic mouse thigh infection model at 114 mg/kg, ip administered every 72 hrs by 2-log killing experiment", "type": "functional", "details": "route intraperitoneal"}, "[11]": {"experiment": "Cmax in bacterial pathogen-infected neutropenic Swiss ICR mouse thigh infection model at 40 mg/kg, ip", "type": "ADME, organism-based", "set-up": "dose 40 mg/kg, route intraperitoneal", "details": "in vivo", "how_it_was_run": "as §1"}, "Streptococcus pneumoniae [12]": {"system": "Streptococcus pneumoniae", "experiment": "AUC/MIC ratio of Streptococcus pneumoniae 1199 infected neutropenic mouse thigh infection model at 0.40 mg/kg, ip administered every 24 hrs by static effect experiment", "type": "functional", "details": "dose 0.4 mg/kg; route intraperitoneal"}, "Staphylococcus aureus [13]": {"system": "Staphylococcus aureus", "experiment": "AUC/MIC ratio of Staphylococcus aureus 33591 infected neutropenic mouse thigh infection model at 33.5 mg/kg, ip administered every 24 hrs by 2-log killing experiment", "type": "functional", "details": "route intraperitoneal"}, "Staphylococcus aureus [14]": {"system": "Staphylococcus aureus", "experiment": "AUC/MIC ratio of Staphylococcus aureus 33591 infected neutropenic mouse thigh infection model at 74 mg/kg, ip administered every 72 hrs by static effect experiment", "type": "functional", "details": "route intraperitoneal"}, "Staphylococcus aureus [15]": {"system": "Staphylococcus aureus", "experiment": "AUC/MIC ratio of Staphylococcus aureus 307109 infected neutropenic mouse thigh infection model at 31 mg/kg, ip administered every 72 hrs by static effect experiment", "type": "functional", "details": "route intraperitoneal"}, "Staphylococcus aureus [16]": {"system": "Staphylococcus aureus", "experiment": "Bactericidal activity against […] Staphylococcus aureus ATCC 29213 infected neutropenic Swiss ICR mouse thigh infection model assessed as drug level causing 1-log reduction of bacterial count at 267 mg/kg, ip dosed every 24 hrs", "type": "functional", "details": "route intraperitoneal"}, "Staphylococcus aureus [17]": {"system": "Staphylococcus aureus", "experiment": "AUC/MBC ratio of Staphylococcus aureus 31005 infected neutropenic mouse thigh infection model at 94.6 mg/kg, ip administered every 72 hrs by 1-log killing experiment", "type": "functional", "details": "route intraperitoneal"}, "Staphylococcus aureus [18]": {"system": "Staphylococcus aureus", "experiment": "AUC/MIC ratio of Staphylococcus aureus Smith infected neutropenic mouse thigh infection model at 59 mg/kg, ip administered every 72 hrs by static effect experiment", "type": "functional", "details": "route intraperitoneal"}, "Streptococcus pneumoniae [19]": {"system": "Streptococcus pneumoniae", "experiment": "AUC/MIC ratio of Streptococcus pneumoniae 1325 infected neutropenic mouse thigh infection model at 1.73 mg/kg, ip administered every 24 hrs by 2-log killing experiment", "type": "functional", "details": "route intraperitoneal"}, "[20]": {"experiment": "Half life in bacterial pathogen-infected neutropenic Swiss ICR mouse thigh infection model at 2.5 mg/kg, ip", "type": "ADME, organism-based", "set-up": "dose 2.5 mg/kg, route intraperitoneal", "details": "in vivo", "how_it_was_run": "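Single ip dose (0.2 ml) given to thigh-infected neutropenic ICR Swiss mice. Retro-orbital blood taken from groups of three at 0.5–96 h; plasma assayed microbiologically with Bacillus subtilis (detection limit 0.10 mg/liter). Half-life derived by linear least-squares regression within a noncompartmental analysis.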"}, "Streptococcus pneumoniae [21]": {"system": "Streptococcus pneumoniae", "experiment": "AUC/MIC ratio of Streptococcus pneumoniae 1329 infected neutropenic mouse thigh infection model at 0.90 mg/kg, ip administered every 24 hrs by static effect experiment", "type": "functional", "details": "dose 0.9 mg/kg; route intraperitoneal"}, "Staphylococcus aureus [22]": {"system": "Staphylococcus aureus", "experiment": "AUC/MBC ratio of Staphylococcus aureus 31005 infected neutropenic mouse thigh infection model at 49.3 mg/kg, ip administered every 24 hrs by static effect experiment", "type": "functional", "details": "route intraperitoneal"}, "Staphylococcus aureus [23]": {"system": "Staphylococcus aureus", "experiment": "Bactericidal activity against […] Staphylococcus aureus ATCC 29213 infected neutropenic Swiss ICR mouse thigh infection model assessed as drug level causing 2-log reduction of bacterial count at 15 mg/kg, ip dosed every 36 hrs", "type": "functional", "details": "route intraperitoneal"}, "Staphylococcus aureus [24]": {"system": "Staphylococcus aureus", "experiment": "AUC/MBC ratio of methicillin-resistant Staphylococcus aureus infected neutropenic mouse thigh infection model at 53.5 mg/kg, ip administered every 24 hrs by 2-log killing experiment", "type": "functional", "details": "route intraperitoneal"}, "Staphylococcus aureus [25]": {"system": "Staphylococcus aureus", "experiment": "AUC/MIC ratio of methicillin-resistant Staphylococcus aureus infected neutropenic mouse thigh infection model at 45.3 mg/kg, ip administered every 24 hrs by 1-log killing experiment", "type": "functional", "details": "route intraperitoneal"}, "Streptococcus pneumoniae [26]": {"system": "Streptococcus pneumoniae", "experiment": "Antibacterial activity against Streptococcus pneumoniae 1329 by microdilution method", "type": "functional", "how_it_was_run": "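MIC and MBC were determined by CLSI broth microdilution, in duplicate on at least two occasions. Staphylococci were grown in Mueller-Hinton broth and agar; pneumococci were plated on sheep blood agar.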"}, "Staphylococcus aureus [27]": {"system": "Staphylococcus aureus", "experiment": "Antibacterial activity against methicillin-resistant Staphylococcus aureus by microdilution method", "type": "functional", "how_it_was_run": "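MICs in duplicate on at least two occasions by standard CLSI broth microdilution; S. aureus grown and quantified in Mueller-Hinton broth/agar.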"}, "Staphylococcus aureus [28]": {"system": "Staphylococcus aureus", "experiment": "AUC/MIC ratio of Staphylococcus aureus 307109 infected neutropenic mouse thigh infection model at 34 mg/kg, ip administered every 72 hrs by 1-log killing experiment", "type": "functional", "details": "route intraperitoneal"}, "Staphylococcus aureus [29]": {"system": "Staphylococcus aureus", "experiment": "Antibacterial activity against methicillin-resistant Staphylococcus aureus in presence of 95% mouse serum ultrafiltrate", "type": "functional", "how_it_was_run": "as §2"}, "[30]": {"experiment": "Half life in bacterial pathogen-infected neutropenic Swiss ICR mouse thigh infection model at 40 mg/kg, ip", "type": "ADME, organism-based", "set-up": "dose 40 mg/kg, route intraperitoneal", "details": "in vivo", "how_it_was_run": "as §1"}, "Staphylococcus aureus [31]": {"system": "Staphylococcus aureus", "experiment": "AUC/MBC ratio of Staphylococcus aureus 307109 infected neutropenic mouse thigh infection model at 34 mg/kg, ip administered every 72 hrs by 1-log killing experiment", "type": "functional", "details": "route intraperitoneal"}, "Mus musculus": {"system": "Mus musculus", "experiment": "AUC in bacterial pathogen-infected neutropenic Swiss ICR mouse thigh infection model at 10 mg/kg, ip", "type": "ADME, organism-based", "set-up": "dose 10 mg/kg, route intraperitoneal", "details": "in vivo", "how_it_was_run": "as §1"}, "[32]": {"experiment": "Cmax in bacterial pathogen-infected neutropenic Swiss ICR mouse thigh infection model at 20 mg/kg, ip", "type": "ADME, organism-based", "set-up": "dose 20 mg/kg, route intraperitoneal", "details": "in vivo", "how_it_was_run": "as §1"}}, "data": [{"compound": "CN[C@H]1C(=O)N[C@@H]2Cc3ccc(cc3)Oc3cc4cc(c3O[C@@H]3O[C@H](C(=O)O)[C@@H](O)[C@H](O)[C@H]3NC(=O)CCCCCCCCC(C)C)Oc3ccc(cc3Cl)[C@@H](O)[C@@H]3NC(=O)[C@H](NC(=O)[C@@H]4NC(=O)[C@@H](NC2=O)c2cc(cc(O)c2Cl)Oc2cc1ccc2O)c1ccc(O)c(c1)-c1c(O[C@H]2O[C@H](CO)[C@@H](O)[C@H](O)[C@@H]2O)cc(O)cc1[C@@H](C(=O)NCCCN(C)C)NC3=O", "note": "[DALBAVANCIN]", "values": [{"measurement": "RatioAUC/MIC", "setting": "Staphylococcus aureus [1]", "result": 163}, {"measurement": "Cmax", "setting": "[2]", "result": 29, "unit": "µg/mL"}, {"measurement": "Ratio", "setting": "Staphylococcus aureus [3]", "result": 119}, {"measurement": "RatioAUC/MIC", "setting": "Streptococcus pneumoniae [4]", "result": 25.9}, {"measurement": "RatioAUC/MIC", "setting": "Staphylococcus aureus [5]", "result": 223}, {"measurement": "Activity", "setting": "Staphylococcus aureus [6]", "result": 36}, {"measurement": "RatioAUC/MIC", "setting": "Streptococcus pneumoniae [7]", "result": 17.4}, {"measurement": "MIC", "setting": "Staphylococcus aureus [8]", "result": 32, "unit": "µg/mL"}, {"measurement": "RatioAUC/MIC", "setting": "Streptococcus pneumoniae [9]", "result": 23.5}, {"measurement": "RatioAUC/MIC", "setting": "Staphylococcus aureus [10]", "result": 195}, {"measurement": "Cmax", "setting": "[11]", "result": 385, "unit": "µg/mL"}, {"measurement": "RatioAUC/MIC", "setting": "Streptococcus pneumoniae [12]", "result": 16}, {"measurement": "RatioAUC/MIC", "setting": "Staphylococcus aureus [13]", "result": 157}, {"measurement": "RatioAUC/MIC", "setting": "Staphylococcus aureus [14]", "result": 123}, {"measurement": "RatioAUC/MIC", "setting": "Staphylococcus aureus [15]", "result": 94}, {"measurement": "ED 1-log kill", "setting": "Staphylococcus aureus [16]", "result": 267, "unit": "mg/kg/day"}, {"measurement": "Ratio", "setting": "Staphylococcus aureus [17]", "result": 163}, {"measurement": "RatioAUC/MIC", "setting": "Staphylococcus aureus [18]", "result": 96}, {"measurement": "RatioAUC/MIC", "setting": "Streptococcus pneumoniae [19]", "result": 34.5}, {"measurement": "half-life", "setting": "[20]", "result": 13.1, "unit": "h"}, {"measurement": "RatioAUC/MIC", "setting": "Streptococcus pneumoniae [21]", "result": 18}, {"measurement": "Ratio", "setting": "Staphylococcus aureus [22]", "result": 242}, {"measurement": "Activity", "setting": "Staphylococcus aureus [23]", "result": 122}, {"measurement": "Ratio", "setting": "Staphylococcus aureus [24]", "result": 125}, {"measurement": "RatioAUC/MIC", "setting": "Staphylococcus aureus [25]", "result": 452}, {"measurement": "MBC", "setting": "Streptococcus pneumoniae [26]", "result": 0.008, "unit": "µg/mL"}, {"measurement": "MIC", "setting": "Streptococcus pneumoniae [26]", "result": 0.008, "unit": "µg/mL"}, {"measurement": "MBC", "setting": "Staphylococcus aureus [27]", "result": 0.25, "unit": "µg/mL"}, {"measurement": "MIC", "setting": "Staphylococcus aureus [27]", "result": 0.06, "unit": "µg/mL"}, {"measurement": "RatioAUC/MIC", "setting": "Staphylococcus aureus [28]", "result": 108}, {"measurement": "MIC", "setting": "Staphylococcus aureus [29]", "result": 0.5, "unit": "µg/mL"}, {"measurement": "half-life", "setting": "[30]", "result": 9.7, "unit": "h"}, {"measurement": "Ratio", "setting": "Staphylococcus aureus [31]", "result": 12.9}, {"measurement": "AUC", "setting": "Mus musculus", "result": 579, "unit": "µg·h/mL"}, {"measurement": "Cmax", "setting": "[32]", "result": 190, "unit": "µg/mL"}]}]}
